Assay: Toxicity liver stage against HepG2, at 10uM
Format: cell-based
Design: test concentration 10 uM, cell line HepG2-A16-CD81EGFP
Settings: human, HepG2-A16-CD81EGFP cells; read-out: INHIBITION
Method in brief: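 Uninfected HepG2-A16-CD81EGFP cells, 3 × 10^3 per well, 1536-well, plated on prespotted compound at 10 μM final, parasite-free screening media added to match infected plates; puromycin 10 μM positive, DMSO 0.5% negative; run in parallel with 48 h PbLuc assay at 37 °C, 5% CO2; viability by CellTiter-Glo luminescence, normalized to controls.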

Compound	cytotoxicity at 10 µM
CC(C)N1CC2(CCCN(Cc3noc(C4CCCC4)n3)C2)CCC1=O (configuration not stated)	0.00194%
CCCN1CC2(CCN(C)CC2)CC1C(=O)NCc1cc(C)nn1C (configuration not stated)	0.318%
COc1ccc2c(c1)CCCN2C(=O)NCCc1cnn(C)c1	-6.94%
O=C1N(c2ccsc2)CCC12CCCN(Cc1ccccn1)C2 (configuration not stated)	2.03%
N#Cc1cc(CSCCN2CCOCC2)ccc1F	-7.73%
O=C(CCc1ccncc1)N1CCc2cc(Cl)cc(Cl)c2C1	-24.3%
Cc1ccn(CCC(=O)NCCc2ccco2)n1	-4.81%
CCc1nnc2n1CCN(C(=O)CCOc1cc(C)ccc1C)C2	-11.3%
Cc1c(NCc2ccccc2C#N)cccc1S(=O)(=O)NC1CC1	30.4%
CCCN(Cc1nc2ccccc2[nH]1)Cc1ccccc1OC	-39.6%
CC(C)c1cc(NCC(O)c2ccccn2)n2nccc2n1 (configuration not stated)	13%
Cn1cccc1CN(C(=O)Cc1cccs1)C1CC1	7.53%
COC(=O)Cn1c(=O)[nH]c2cn(-c3cccc(Cl)c3)c(=O)n21	-1.39%
Cc1ncc(C(=O)NC2CCN(CCOc3ccc(Br)cc3)CC2)s1	7.28%
Cn1ncc2c(N3CCN4CCCCC4C3)nc(C3CCCC3)nc21 (configuration not stated)	-139%
CCc1cc(N2CCC(NC3CN4CCC3CC4)CC2)nc(N(C)C)n1 (configuration not stated)	-2.12%
CCn1ncc(CN2C[C@@H]3CCCN3C[C@@H]2CCSC)c1C	-27.3%
COc1ccc(CN(C)Cc2c(C)noc2C)c(Br)c1OC	-0.2%
CCc1nc(N)sc1C(=O)N1CCCC(CCc2ccccc2C)C1 (configuration not stated)	6.46%
CN(C)S(=O)(=O)c1ccc(=O)n(CC2CCCO2)c1 (configuration not stated)	-3.54%
CN1CCOC(C(=O)N2CCCC(C)(C)CC2)C1 (configuration not stated)	6.67%
Cc1cnn(CC2CCN(CC(O)c3ccccc3Cl)CC2)c1 (configuration not stated)	4.51%
COc1cccc(CC(=O)N2CCCC2c2nc(C)c(F)c(O)n2)c1 (configuration not stated)	-21.6%

Compound	cytotoxicity at 10 µM
CCCN1CC2(CCN(C)CC2)CC1C(=O)NCCn1cccn1 (configuration not stated)	-5.46%
N#Cc1ccc(CN2CCOCC2)cc1	-9.32%
N#CCSCCCN1CCCN(C(=O)c2ccccc2)CC1	-3.74%
COc1ccc(OCc2nc(C(=O)N3C[C@H](O)[C@@H](N(C)C)C3)co2)cc1	-1.74%
CN1CCN(Cc2ccco2)Cc2cccnc21	2.04%
Cc1noc(C)c1C(=O)NCc1ccc(N2CCOC(C)C2)nc1 (configuration not stated)	-3.46%
Cc1nn(C)c(=O)c2nn(-c3cccc(Cl)c3)c(C)c12	3.79%
CCOCC(=O)Nc1cc(-c2cccc(F)c2F)n[nH]1	0.107%
CCCc1ccc(S(=O)(=O)Nc2ccc(=O)n(C)c2)cc1	43.5%
Cc1cn2c(n1)C(CNCc1cccc3c1OCO3)CCC2 (configuration not stated)	-0.372%
CN(Cc1nc(N)nc(N(C)C)n1)Cc1cccc2ccccc12	0.554%
N#Cc1ccc(CN2CCC(CN3CCOCC3)C2)cc1 (configuration not stated)	-7.01%
N#Cc1ccccc1CN1C[C@@H]2CC[C@H]1CN(C(=O)c1cccnc1)C2	-0.849%
CC(C)(C)S(=O)(=O)CCNC(=O)c1ccc2ccccc2c1	0.995%
Cc1nc(COc2ccc(OC(C)C(N)=O)cc2)oc1C (configuration not stated)	-1.65%
COC[C@@]12CCO[C@@H]1CCN(C(=O)COc1ccccc1OC)C2	-8.89%
Cc1nc2c(C)cccc2cc1C(=O)N1CCC2(CCNCC2)CC1	-8.37%
COc1ccccc1[C@@H]1CN(CC(=O)N2CCCCC2)C[C@H]1C(=O)O	-2.82%
CCOC1COC2(CCN(Cc3cccc(F)c3)CC2)C1 (configuration not stated)	5.47%
Cc1cccc(COC[C@@H]2CC[C@H]3[C@H](CCN3Cc3ccco3)O2)n1	-9.81%
Cc1cc(C)n(CC2CN(CCc3ccncc3)CCO2)n1 (configuration not stated)	0.347%
O=C(Cc1ccc2c(c1)OCO2)N1CCN(c2ccncc2)CC1	-22.9%
CCc1nc(C2CCCN(C(=O)c3cccc(Cl)c3)C2)no1 (configuration not stated)	-7.55%

Compound	cytotoxicity at 10 µM
OCC1COCCN(c2ncccc2C(F)(F)F)C1 (configuration not stated)	-9.34%
CCc1nnsc1C(=O)N1CCOC(c2nc(C)n[nH]2)C1 (configuration not stated)	-6.45%
CC(Cn1cccn1)NC(=O)N(C)Cc1ccsc1 (configuration not stated)	-3.81%
O=C(NCCCOc1cccnc1)c1cn(Cc2ccccc2F)nn1	1.03%
N#Cc1ccc(CN(CCF)Cc2cccc(F)c2)cc1	-4.11%
Cc1nn(C)c(C)c1NC(=O)c1cccc(CN2CCS(=O)(=O)CC2)c1	-15.8%
CN1Cc2ccccc2CC2(CCN(c3ncccn3)CC2)C1=O	-7.42%
Cc1cnn(CC2CCCCN2C(=O)c2ccccc2-n2cccn2)c1 (configuration not stated)	-8.4%
Cn1nc(C2CCCN(Cc3ccccc3)C2)c2nccnc21 (configuration not stated)	-9.05%
Cc1nc(N(C)CCCc2nccn2C)c2nc(C)oc2n1	5.82%
O=C(Cc1cccnc1)N1CCCC(c2cc(C(F)(F)F)[nH]n2)C1 (configuration not stated)	-42.6%
CCOC(C)c1noc(CN2CCNCC2)n1 (configuration not stated)	1.03%
Cc1nc(C)c(C(=O)N2CCC(Nc3cccnc3)CC2)s1	-6.75%
O=C(NCCN1CCCCCC1=O)c1ccc(=O)[nH]n1	-19.3%
Cc1ccc(N(C)S(=O)(=O)c2cc(C(=O)O)cs2)cc1	0.0898%
COCCN1C[C@@H]2[C@@H](OC)CCN(C(=O)c3cccc(OC)c3)[C@@H]2C1	-1.01%
CCN(CC)CCn1ccnc1-c1cccc(O)c1	-5.13%
CC(=O)N1CCN(C)CC(COCc2ccccc2)C1 (configuration not stated)	-4.79%
CC(C)c1nccn1C(C)C(=O)NCc1noc(Cc2cccs2)n1 (configuration not stated)	-4.91%
Cn1cc(C2CCCN2c2ncnc3[nH]ccc23)cn1 (configuration not stated)	-9.59%
CNC(=O)COC1COC2(CCN(c3cnccn3)CC2)C1 (configuration not stated)	-8.44%
NC(=O)C1(c2cnccn2)CCCN1C(=O)Cc1ccsc1 (configuration not stated)	1.54%
CCOC[C@@H]1CCC[C@@]12CN(Cc1nccs1)CCO2	1.77%

Compound	cytotoxicity at 10 µM
CC(C)C1CC(=O)Nc2c1cnn2Cc1ccco1 (configuration not stated)	1.27%
CN(C(=O)c1ccnn1C)[C@@H]1CCC[C@@H](Oc2ccccc2)[C@@H]1O	-35.9%
CS(=O)(=O)Cc1ccc(C(=O)N2CCCC(n3cncn3)C2)o1 (configuration not stated)	-9%
c1ccc(CN2CCNCC(Cc3cnccn3)C2)cc1 (configuration not stated)	-8.65%
COCCN1C[C@@H]2CN(c3cc(OC)ncn3)CCC[C@]2(C(=O)O)C1	4.26%
Cc1cnccc1NCCNC(=O)C1CCCN(Cc2ccco2)C1 (configuration not stated)	-7.67%
C[C@@H]1CN(C(=O)c2cccc(F)c2)C[C@]12CCN(c1ccsc1)C2=O	-80%
CC(SCC(=O)NC(N)=O)c1ccccc1F (configuration not stated)	2.96%
COc1ccc(OCc2nc(C(=O)N3CC[C@H](O)[C@@H](O)C3)co2)cc1	-5.42%
Cc1c(C(=O)NCCC(=O)N2CCOCC2)oc2c(C)cccc12	-1.96%
CCOCC(=O)Nc1ncc(I)cc1C	-4.76%
Cc1cc2c(cc1Cl)C=CC1(CCN(CC(=O)N3CCCC3)CC1)O2	-8.05%
Cc1nc(C2CCCN(C(=O)c3ccncc3)C2)c2sccn12 (configuration not stated)	-10.4%
COCC1CN(C(=O)C2=CCCC2)Cc2cnn(CC3CC3)c21 (configuration not stated)	9.61%
OC(COCc1ccccc1Cl)CN1CCC(c2ccn[nH]2)CC1 (configuration not stated)	-15.1%
CC(C)N1CCCN(c2nc(-c3cccnc3)nc3c2cnn3C)CC1	28.2%
Cc1cc(C)n(C2CCCN(C(=O)c3ccc(F)cc3F)C2)n1 (configuration not stated)	0.743%
Cc1n[nH]c(C2CN(C(=O)c3ccc(Cl)o3)CCO2)n1 (configuration not stated)	-5.59%
CNC(=O)c1cc2c(nc1N(C)C)CCN(c1ncc(C)cn1)CC2	-119%
Cc1nccn1C1CCCN(C(=O)c2cccc(-n3cccc3)c2)C1 (configuration not stated)	-23%
CCN(CC)CCSc1nnc(N2CCN(c3ccc(F)cc3)CC2)s1	-5.12%
CCC(C)CN1CCC(n2cc(C3CCCC3)nn2)CC1 (configuration not stated)	-2.13%
Cc1nc(C2(O)CCCNCC2)sc1CCOc1ccccc1Cl (configuration not stated)	-28.1%

Compound	cytotoxicity at 10 µM
Cc1nc(C2CCCNC2)nc2c1CCCN2Cc1ccccn1 (configuration not stated)	-2.76%
O=C(Nc1ncn(CC(=O)N2CCCCCC2)n1)C1CCCC1	-11.2%
Fc1ccc(-c2cnc(CN3CCCC3Cn3cccn3)o2)cc1 (configuration not stated)	-7.52%
O=C1c2ccccc2C(=O)N1CC(O)Cn1nc(-c2cccs2)oc1=O (configuration not stated)	-14.5%
O=C1C[C@@H]2CCN(Cc3ccccc3)C[C@@H]2CCN1C1CCCCC1	5.17%
Cc1nc(C)n(CC2CCCN2CC(=O)N(C)Cc2ccc(C)o2)n1 (configuration not stated)	8.52%
CCCN(CC(F)F)C(=O)CCc1c(C)nc2cc(O)nn2c1C	-147%
Cc1nccn1CCCC(=O)Nc1nc(C(C)C)nn1C	-1.37%
CCN1CC2(CC1=O)CN(C(=O)c1cccs1)CCN(C(=O)N(C)C)C2 (configuration not stated)	2%
O=S(=O)(NCc1ccc(S(=O)(=O)N2CCCC2)s1)c1ccc(F)cc1Cl	-39.9%
CCC1CN(C(=O)c2cc(C(C)=O)c(C)[nH]c2=O)CCN1C(C)C (configuration not stated)	6.03%
Cc1nc(C)n(CC2CCCN(Cc3cccc(C#N)c3)C2)n1 (configuration not stated)	-16%
CC(=O)N[C@@H]1Cc2ccccc2[C@H]1Nc1ccncn1	-43.6%
CCNC(=O)NC(=O)CNC(C)(CC)c1nc(C)cs1 (configuration not stated)	6.99%
CC(C)(C)n1cc(C(=O)NCCCn2ccnc2)c2cccnc21	0.698%
Cc1ccc(OCC(O)Cn2ncc3cnn(C)c(=O)c32)cc1 (configuration not stated)	-3.49%
CCC1(O)CCCN(c2nc(C(C)(C)C)nc3c2cnn3C)C1 (configuration not stated)	-52.9%
Cc1cn(-c2ccccc2)nc1NS(=O)(=O)c1cc(C(=O)O)ccc1Cl	13.1%
CCc1cnc(NCCS(=O)(=O)N(C)C)nc1	-10.2%
Cc1nsc(NC(=O)N2CCCCC2CCCO)n1 (configuration not stated)	-46.3%

From ChEMBL document CHEMBL4513216, “Probing the Open Global Health Chemical Diversity Library for Multistage-Active Starting Points for Next-Generation Antimalarials” (ACS Infect Dis, 2020)
